{
  "source": "ChEMBL document CHEMBL4715714",
  "about": "“Design, synthesis and biological evaluation of thiosemicarbazones, hydrazinobenzothiazoles and arylhydrazones as anticancer agents with a potential to overcome multidrug resistance” (Eur J Med Chem, 2016)",
  "note": "The source made the active and inactive calls. The calls are words filed in the database; no cut-off is given here.",
  "data": [
    {"test_system": "A2780", "assay": "(§1) Cytotoxicity against human A2780 cells assessed as inhibition of cell proliferation incubated for 72 hrs by MTT assay", "type": "functional, cell-based", "settings": "not given", "how_it_was_run": "(§2)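 Cells were seeded (10000/well for A2780, 5000/well for MES-SA/Dx5 and KB-3-1/V1) and left to attach 12 h, then exposed to compound for 72 h. Medium was removed, and MTT (0.83 mg/mL) was added for 1 h at 37 °C. Cells were lysed in DMSO and absorbance read at 540 nm. Signal was corrected for unstained lysate background, normalized to untreated cells, and IC50 taken from a sigmoidal dose-response fit.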", "values": [
      {"smiles": "COc1cc(N/N=C2/C(=O)Nc3ccccc32)ncn1", "pIC50": "inactive"}
    ]},
    {"test_system": "A2780", "assay": "as §1", "type": "functional, cell-based", "settings": "A2780, 72 h, read-out: IC50", "how_it_was_run": "as §2", "units": {"IC50": "µM"}, "values": [
      {"smiles": "Cc1ccc(NC(=S)N/N=C/c2ccccn2)cc1", "IC50": 0.048},
      {"smiles": "Oc1ccccc1/C=N/Nc1nc2ccccc2s1", "IC50": 3.16}
    ]},
    {"test_system": "A2780", "assay": "as §1", "type": "functional, cell-based", "settings": "A2780, 72 h, read-out: pIC50 (converted)", "how_it_was_run": "as §2", "units": {"IC50": "µM"}, "values": [
      {"smiles": "Cc1ccc(NC(=S)N/N=C/c2ccccn2)cc1", "IC50": 0.0479},
      {"smiles": "Oc1ccccc1/C=N/Nc1nc2ccccc2s1", "IC50": 3.09}
    ]},
    {"test_system": "not listed separately", "assay": "Selectivity ratio of IC50 for human MES-SA cells to IC50 for human MES-SA/DX5 cells incubated for 72 hrs by MTT assay", "type": "functional", "settings": "not given", "how_it_was_run": "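The selectivity ratio is the IC50 in P-gp-negative parental cells divided by the IC50 in the P-gp-positive resistant partner.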", "values": [
      {"smiles": "Cc1ccc(NC(=S)N/N=C/c2ccccn2)cc1", "Ratio IC50": 4.55},
      {"smiles": "Oc1ccccc1/C=N/Nc1nc2ccccc2s1", "Ratio IC50": 2.04}
    ]},
    {"test_system": "MES-SA/Dx5", "assay": "Cytotoxicity against human MES-SA/DX5 cells transfected with mCherry fluorescent protein incubated for 72 hrs in presence of efflux pump inhibitor, Tariquidar by fluorescence assay", "type": "functional, cell-based", "settings": "not given", "how_it_was_run": "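The mCherry-expressing cells (lentiviral) were seeded at 5000 or 2500 per well, attached for 24 h, and exposed 72 h to compounds with Tariquidar coadministered. Live-cell signal was fluorescence at 585 nm excitation and 610 nm emission.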", "values": [
      {"smiles": "Oc1ccccc1/C=N/Nc1nc2ccccc2s1", "Activity": "inactive"}
    ]},
    {"test_system": "MES-SA/Dx5", "assay": "(§3) Cytotoxicity against human MES-SA/DX5 cells assessed as inhibition of cell proliferation incubated for 72 hrs by MTT assay", "type": "functional, cell-based", "settings": "MES-SA/Dx5, 72 h, read-out: IC50", "how_it_was_run": "as §2", "units": {"IC50": "µM"}, "values": [
      {"smiles": "Cc1ccc(NC(=S)N/N=C/c2ccccn2)cc1", "IC50": 0.076},
      {"smiles": "Oc1ccccc1/C=N/Nc1nc2ccccc2s1", "IC50": 10.5}
    ]},
    {"test_system": "MES-SA/Dx5", "assay": "as §3", "type": "functional, cell-based", "settings": "MES-SA/Dx5, 72 h, read-out: pIC50 (converted)", "how_it_was_run": "as §2", "units": {"IC50": "µM"}, "values": [
      {"smiles": "Cc1ccc(NC(=S)N/N=C/c2ccccn2)cc1", "IC50": 0.0724},
      {"smiles": "Oc1ccccc1/C=N/Nc1nc2ccccc2s1", "IC50": 9.55},
      {"smiles": "COc1cc(N/N=C2/C(=O)Nc3ccccc32)ncn1", "IC50": 129}
    ]},
    {"test_system": "MES-SA", "assay": "(§4) Cytotoxicity against human MES-SA cells transfected with mCherry fluorescent protein assessed as inhibition of cell proliferation incubated for 72 hrs by fluorescent assay", "type": "functional, cell-based", "settings": "Homo sapiens, MES-SA, 72 h; read-out: IC50", "how_it_was_run": "(§5)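 MES-SA and MES-SA/Dx5 cells were made to stably express mCherry by lentiviral transduction. Cells were seeded at 5000 (96-well) or 2500 (384-well) per well, allowed to attach 24 h, then treated with compound dilutions for 72 h. Viability was read as fluorescence, excitation 585 nm, emission 610 nm.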", "units": {"IC50": "µM"}, "values": [
      {"smiles": "Cc1ccc(NC(=S)N/N=C/c2ccccn2)cc1", "IC50": 0.79},
      {"smiles": "Oc1ccccc1/C=N/Nc1nc2ccccc2s1", "IC50": 23.2}
    ]},
    {"test_system": "MES-SA", "assay": "as §4", "type": "functional, cell-based", "settings": "Homo sapiens, MES-SA, 72 h; read-out: pIC50 (converted)", "how_it_was_run": "as §5", "units": {"IC50": "µM"}, "values": [
      {"smiles": "Cc1ccc(NC(=S)N/N=C/c2ccccn2)cc1", "IC50": 0.759},
      {"smiles": "Oc1ccccc1/C=N/Nc1nc2ccccc2s1", "IC50": 26.9}
    ]},
    {"test_system": "MES-SA", "assay": "as §4", "type": "functional, cell-based", "settings": "mes-sa", "how_it_was_run": "as §5", "values": [
      {"smiles": "COc1cc(N/N=C2/C(=O)Nc3ccccc32)ncn1", "IC50": "Not Active"}
    ]},
    {"test_system": "HFF", "assay": "Cytotoxicity against human HFF cells by MTT assay", "settings": "not given", "values": [
      {"smiles": "Cc1ccc(NC(=S)N/N=C/c2ccccn2)cc1", "Activity": "Non-Toxic"}
    ]},
    {"test_system": "KB 3-1", "assay": "(§6) Cytotoxicity against human KB-3-1 cells assessed as inhibition of cell proliferation incubated for 72 hrs by MTT assay", "type": "functional, cell-based", "settings": "KB 3-1, 72 h, read-out: IC50", "how_it_was_run": "as §2", "units": {"IC50": "µM"}, "values": [
      {"smiles": "Cc1ccc(NC(=S)N/N=C/c2ccccn2)cc1", "IC50": 0.74},
      {"smiles": "Oc1ccccc1/C=N/Nc1nc2ccccc2s1", "IC50": 18.1}
    ]},
    {"test_system": "KB 3-1", "assay": "as §6", "type": "functional, cell-based", "settings": "KB 3-1, 72 h, read-out: pIC50 (converted)", "how_it_was_run": "as §2", "units": {"IC50": "µM"}, "values": [
      {"smiles": "Cc1ccc(NC(=S)N/N=C/c2ccccn2)cc1", "IC50": 0.724},
      {"smiles": "Oc1ccccc1/C=N/Nc1nc2ccccc2s1", "IC50": 15.8},
      {"smiles": "COc1cc(N/N=C2/C(=O)Nc3ccccc32)ncn1", "IC50": 55}
    ]},
    {"test_system": "MES-SA/Dx5", "assay": "Cytotoxicity against human MES-SA/DX5 cells incubated for 72 hrs in presence of efflux pump inhibitor, Tariquidar by MTT assay", "type": "functional, cell-based", "settings": "not given", "how_it_was_run": "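Run as the 72 h MTT viability readout (12 h attachment, MTT 0.83 mg/mL for 1 h, DMSO lysis, A540), with the P-gp inhibitor Tariquidar at 1 µM co-present. IC50 came from sigmoidal fits of 2 to 4 independent experiments.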", "values": [
      {"smiles": "Cc1ccc(NC(=S)N/N=C/c2ccccn2)cc1", "Activity": "Active"},
      {"smiles": "Oc1ccccc1/C=N/Nc1nc2ccccc2s1", "Activity": "Active"}
    ]},
    {"test_system": "KB-V1", "assay": "(§7) Cytotoxicity against human KB-V1 cells assessed as inhibition of cell proliferation incubated for 72 hrs by MTT assay", "type": "functional, cell-based", "settings": "KB-V1, 72 h, read-out: IC50", "how_it_was_run": "as §2", "units": {"IC50": "µM"}, "values": [
      {"smiles": "Cc1ccc(NC(=S)N/N=C/c2ccccn2)cc1", "IC50": 0.92},
      {"smiles": "Oc1ccccc1/C=N/Nc1nc2ccccc2s1", "IC50": 11.7}
    ]},
    {"test_system": "KB-V1", "assay": "as §7", "type": "functional, cell-based", "settings": "KB-V1, 72 h, read-out: pIC50 (converted)", "how_it_was_run": "as §2", "units": {"IC50": "µM"}, "values": [
      {"smiles": "Cc1ccc(NC(=S)N/N=C/c2ccccn2)cc1", "IC50": 0.891},
      {"smiles": "Oc1ccccc1/C=N/Nc1nc2ccccc2s1", "IC50": 11.7}
    ]},
    {"test_system": "MES-SA", "assay": "(§8) Cytotoxicity against human MES-SA cells assessed as inhibition of cell proliferation incubated for 72 hrs by MTT assay", "type": "functional, cell-based", "settings": "read-out: IC50", "how_it_was_run": "as §2", "units": {"IC50": "µM"}, "values": [
      {"smiles": "Cc1ccc(NC(=S)N/N=C/c2ccccn2)cc1", "IC50": 0.396},
      {"smiles": "Oc1ccccc1/C=N/Nc1nc2ccccc2s1", "IC50": 24.7}
    ]},
    {"test_system": "MES-SA", "assay": "as §8", "type": "functional, cell-based", "settings": "read-out: pIC50 (converted)", "how_it_was_run": "as §2", "units": {"IC50": "µM"}, "values": [
      {"smiles": "Cc1ccc(NC(=S)N/N=C/c2ccccn2)cc1", "IC50": 0.363},
      {"smiles": "Oc1ccccc1/C=N/Nc1nc2ccccc2s1", "IC50": 23.4},
      {"smiles": "COc1cc(N/N=C2/C(=O)Nc3ccccc32)ncn1", "IC50": 91.2}
    ]},
    {"test_system": "not listed separately", "assay": "Selectivity ratio of IC50 for human MES-SA cells transfected with mCherry to IC50 for human MES-SA/DX5 cells transfected with mCherry incubated for 72 hrs by fluorescent assay", "type": "functional", "settings": "not given", "values": [
      {"smiles": "Oc1ccccc1/C=N/Nc1nc2ccccc2s1", "Ratio IC50": 7.18}
    ]},
    {"test_system": "MES-SA/Dx5", "assay": "(§9) Cytotoxicity against human MES-SA/DX5 cells transfected with mCherry fluorescent protein assessed as inhibition of cell proliferation incubated for 72 hrs by fluorescent assay", "type": "functional, cell-based", "settings": "Homo sapiens, MES-SA/Dx5, 72 h; read-out: IC50", "how_it_was_run": "as §5", "units": {"IC50": "µM"}, "values": [
      {"smiles": "Cc1ccc(NC(=S)N/N=C/c2ccccn2)cc1", "IC50": 0.77},
      {"smiles": "Oc1ccccc1/C=N/Nc1nc2ccccc2s1", "IC50": 4.55}
    ]},
    {"test_system": "MES-SA/Dx5", "assay": "as §9", "type": "functional, cell-based", "settings": "Homo sapiens, MES-SA/Dx5, 72 h; read-out: pIC50 (converted)", "how_it_was_run": "as §5", "units": {"IC50": "µM"}, "values": [
      {"smiles": "Cc1ccc(NC(=S)N/N=C/c2ccccn2)cc1", "IC50": 0.562},
      {"smiles": "Oc1ccccc1/C=N/Nc1nc2ccccc2s1", "IC50": 4.27}
    ]},
    {"test_system": "not listed separately", "assay": "(§10) Cytotoxicity against human A2780adr cells assessed as inhibition of cell proliferation incubated for 72 hrs by MTT assay", "type": "functional, cell-based", "settings": "A2780 ADR, read-out: IC50", "how_it_was_run": "as §2", "units": {"IC50": "µM"}, "values": [
      {"smiles": "Cc1ccc(NC(=S)N/N=C/c2ccccn2)cc1", "IC50": 0.064},
      {"smiles": "Oc1ccccc1/C=N/Nc1nc2ccccc2s1", "IC50": 6.01}
    ]},
    {"test_system": "not listed separately", "assay": "as §10", "type": "functional, cell-based", "settings": "A2780 ADR, read-out: pIC50 (converted)", "how_it_was_run": "as §2", "units": {"IC50": "µM"}, "values": [
      {"smiles": "Cc1ccc(NC(=S)N/N=C/c2ccccn2)cc1", "IC50": 0.0631},
      {"smiles": "Oc1ccccc1/C=N/Nc1nc2ccccc2s1", "IC50": 5.89}
    ]},
    {"test_system": "A2780 ADR", "assay": "as §10", "type": "functional, cell-based", "settings": "not given", "how_it_was_run": "as §2", "values": [
      {"smiles": "COc1cc(N/N=C2/C(=O)Nc3ccccc32)ncn1", "pIC50": "inactive"}
    ]}
  ]
}
